For test [1], the system named is Trypanosoma cruzi. The experiment in a line: Antitrypanosomal activity against Trypanosoma cruzi Tulahuen assessed as parasite growth after 10 days by nephelometry. The test is classed as functional. The following applies: 240 h.
The subject of test [2] is DLD-1. The experiment in a line: Cytotoxicity against human DLD1 cells after 48 hrs by MTT assay. Type of test: functional, cell-based. The following applies: DLD-1, 48 h. A digest of the protocol: (§1)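 Proliferation of human tumour lines obtained from ATCC: A549 lung adenocarcinoma (CCL-185), PANC-1 pancreatic (CRL-1469), AsPC-1 pancreatic (CRL-1682) and DLD-1 colorectal adenocarcinoma. The assay was run by a protocol described earlier.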
For orientation: Formazan colour is commonly taken as a measure of viable cells.

Test [3] in a line: Cytotoxicity against human NCI-ADR-RES cells after 48 hrs by MTT assay. The test is classed as functional, cell-based.
Test [4] has as its system ASPC1. The experiment in a line: Cytotoxicity against human AsPC1 cells after 48 hrs by MTT assay. Conditions: ASPC1, 48 h. Type of test: functional, cell-based. A digest of the protocol: as §1
Test [5] deals with A549. The experiment in a line: Cytotoxicity against human A549 cells after 48 hrs by MTT assay. The test is classed as functional, cell-based. Conditions: A549, 48 h. An outline of the steps: as §1
For test [6], the system named is PANC-1. The experiment in a line: Cytotoxicity against human PANC1 cells after 48 hrs by MTT assay. The test is classed as functional, cell-based. The following applies: PANC-1, 48 h. An outline of the steps:
as §1

Test [7] deals with TCF4/beta-catenin (Homo sapiens) (UniProt P35222+Q9NQB0). The experiment in a line: Inhibition of GST-tagged T cell factor4/[…] interaction assessed as reduction in alkaline phosphatase level. The test is classed as cell-based.

Each structure is given as a SMILES string. The source made the active and inactive calls. No cut-off for these calls is given here.

As to `CC1(C)CCC[C@@]2(C)c3cc4c(cc3CC[C@H]12)C(=O)C=CC4=O` [CYCLOZONARONE], the GI50 (as a rule, the concentration that inhibits growth by half) in test [1] was 0.7 µM.

Regarding `C[C@]1(C=O)CCC[C@]2(C)c3cc4c(cc3C(=O)C[C@@H]12)C(=O)C=CC4=O`, the IC50 (as a rule, the concentration that gives 50% inhibition) was 3.7 µM in test [2]; above 14.8 µM in test [3]; 6.1 µM in test [4]; above 14.8 µM in test [5]; 6.1 µM in test [6].

Turning to `C[C@]1(CO)CCC[C@]2(C)c3cc4c(cc3C=C[C@@H]12)C(=O)C=CC4=O`, the IC50 in test [2] was 9.8 µM; in test [3], above 15.5 µM; in test [4], above 15.5 µM; in test [5], above 15.5 µM; in test [6], 13.8 µM.

On to `C[C@@]12CCC(=O)c3coc(c31)C(=O)c1cc3c(cc12)C(=O)C=CC3=O`, for which the inhibition result in test [7] is “inactive”.
